Measurements published in ChEMBL document CHEMBL1154727, “Cytotoxic activity of 3-(5-phenyl-3H-[1,2,4]dithiazol-3-yl)chromen-4-ones and 4-oxo-4H-chromene-3-carbothioic acid N-phenylamides” (Eur J Med Chem, 2010).

Legend:
HEp-2 [1] = assay: Growth inhibition of human Hep2 cells at 100 uM after 48 hrs by sulforhodamine B assay; assay type: functional; settings: HEp-2, 48 h, read-out: GI
How it was run: (§1)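 Cells kept in RPMI-1640 with 10% FBS, penicillin and streptomycin; trypan blue viability check beforehand. Seeded at 1 × 10^4 cells/well, 24 h at 37 °C, 5% CO2, then treated in quadruplicate for 48 h. Compounds diluted in medium with 50 µg/ml gentamycin; single test level 100 µM. TCA fixation at 4 °C for 1 h, SRB stain, Tris pH 10.5 solubilization, OD 540 nm. IC50 taken as the mean from dose-response curves.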

A549 [2] = assay: Growth inhibition of human A549 cells at 100 uM after 48 hrs by sulforhodamine B assay; assay type: functional; settings: A549, 48 h, read-out: GI; how it was run: as §1
IMR-32 [3] = assay: Growth inhibition of human IMR32 cells after 48 hrs by sulforhodamine B assay; assay type: functional, cell-based; settings: IMR-32, 48 h; how it was run: as §1
COLO 205 [4] = assay: Growth inhibition of human COLO205 cells at 100 uM after 48 hrs by sulforhodamine B assay; assay type: functional; settings: COLO 205, 48 h, read-out: GI; how it was run: as §1
A549 [5] = assay: Growth inhibition of human A549 cells after 48 hrs by sulforhodamine B assay; assay type: functional, cell-based; settings: A549, 48 h; how it was run: as §1
PC-3 [6] = assay: Growth inhibition of human PC3 cells after 48 hrs by sulforhodamine B assay; assay type: functional, cell-based; settings: PC-3, 48 h; how it was run: as §1
IMR-32 [7] = assay: Growth inhibition of human IMR32 cells at 100 uM after 48 hrs by sulforhodamine B assay; assay type: functional; settings: IMR-32, 48 h, read-out: GI; how it was run: as §1
HEp-2 [8] = assay: Growth inhibition of human Hep2 cells after 48 hrs by sulforhodamine B assay; assay type: functional, cell-based; settings: HEp-2, 48 h; how it was run: as §1
OVCAR-5 (human) [9] = assay: Growth inhibition of human OVCAR-5 cells at 100 uM after 48 hrs by sulforhodamine B assay; settings: OVCAR-5, 48 h, read-out: GI
COLO 205 [10] = assay: Growth inhibition of human COLO205 cells after 48 hrs by sulforhodamine B assay; assay type: functional, cell-based; settings: COLO 205, 48 h; how it was run: as §1
OVCAR-5 (human) [11] = assay: Growth inhibition of human OVCAR-5 cells after 48 hrs by sulforhodamine B assay; settings: OVCAR-5, 48 h
PC-3 [12] = assay: Growth inhibition of human PC3 cells at 100 uM after 48 hrs by sulforhodamine B assay; assay type: functional; settings: PC-3, 48 h, read-out: GI; how it was run: as §1
IMR-32 [13] = assay: Growth inhibition of human IMR32 cells at 10 uM after 48 hrs by sulforhodamine B assay; assay type: functional; settings: IMR-32, 48 h, read-out: GI
How it was run: (§2)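 Cells grown in RPMI-1640 with 10% FBS and antibiotics, plated at 1 × 10^4 cells/well for 24 h at 37 °C, 5% CO2. Agents diluted in gentamycin-containing medium, then added in quadruplicate for 48 h. Cells fixed with cold TCA at 4 °C for 1 h, stained with 0.4% SRB, and dye dissolved in 10 mM Tris pH 10.5; absorbance read at 540 nm.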

A549 [14] = assay: Growth inhibition of human A549 cells at 10 uM after 48 hrs by sulforhodamine B assay; assay type: functional; settings: A549, 48 h, read-out: GI; how it was run: as §2
HEp-2 [15] = assay: Growth inhibition of human Hep2 cells at 10 uM after 48 hrs by sulforhodamine B assay; assay type: functional; settings: HEp-2, 48 h, read-out: GI; how it was run: as §2
HEp-2 [16] = assay: Growth inhibition of human Hep2 cells at 1 uM after 48 hrs by sulforhodamine B assay; assay type: functional; settings: HEp-2, 48 h, read-out: GI; how it was run: as §2
A549 [17] = assay: Growth inhibition of human A549 cells at 1 uM after 48 hrs by sulforhodamine B assay; assay type: functional; settings: A549, 48 h, read-out: GI; how it was run: as §2
IMR-32 [18] = assay: Growth inhibition of human IMR32 cells at 1 uM after 48 hrs by sulforhodamine B assay; assay type: functional; settings: IMR-32, 48 h, read-out: GI; how it was run: as §2
OVCAR-5 (human) [19] = assay: Growth inhibition of human OVCAR-5 cells at 10 uM after 48 hrs by sulforhodamine B assay; settings: OVCAR-5, 48 h, read-out: GI
PC-3 [20] = assay: Growth inhibition of human PC3 cells at 10 uM after 48 hrs by sulforhodamine B assay; assay type: functional; settings: PC-3, 48 h, read-out: GI; how it was run: as §2
COLO 205 [21] = assay: Growth inhibition of human COLO205 cells at 10 uM after 48 hrs by sulforhodamine B assay; assay type: functional; settings: COLO 205, 48 h, read-out: GI; how it was run: as §2

Compound: O=c1c(C2N=C(c3ccccc3)SS2)coc2cc(Cl)c(Cl)cc12 (centres undefined)
- inhibition of growth at 100 µM (HEp-2 [1]): 51%
- inhibition of growth at 100 µM (A549 [2]): 52%
- IC50 (IMR-32 [3]): 58 µM
- inhibition of growth at 100 µM (COLO 205 [4]): 50%
- IC50 (A549 [5]): 95 µM
- IC50 (PC-3 [6]): 60 µM
- inhibition of growth at 100 µM (IMR-32 [7]): 77%
- IC50 (HEp-2 [8]): 98 µM
- inhibition of growth at 100 µM (OVCAR-5 (human) [9]): 68%
- IC50 (COLO 205 [10]): > 100 µM
- IC50 (OVCAR-5 (human) [11]): 65.2 µM
- inhibition of growth at 100 µM (PC-3 [12]): 70%

Compound: O=c1c(C(=S)Nc2ccccc2)coc2cc(Cl)c(Cl)cc12
- inhibition of growth at 100 µM (HEp-2 [1]): 4%
- inhibition of growth at 100 µM (A549 [2]): 3%
- IC50 (IMR-32 [3]): 89.9 µM
- inhibition of growth at 100 µM (COLO 205 [4]): 16%
- IC50 (A549 [5]): 71.2 µM
- IC50 (PC-3 [6]): 95.4 µM
- inhibition of growth at 100 µM (IMR-32 [7]): 18%
- IC50 (HEp-2 [8]): > 100 µM
- inhibition of growth at 100 µM (OVCAR-5 (human) [9]): 2%
- IC50 (COLO 205 [10]): > 100 µM
- IC50 (OVCAR-5 (human) [11]): > 100 µM
- inhibition of growth at 100 µM (PC-3 [12]): 16%

Compound: O=c1c(C2N=C(c3ccccc3)SS2)coc2ccc(Cl)cc12 (centres undefined)
- inhibition of growth at 100 µM (HEp-2 [1]): 69%
- inhibition of growth at 100 µM (A549 [2]): 73%
- IC50 (IMR-32 [3]): 10 µM
- inhibition of growth at 100 µM (COLO 205 [4]): 12%
- IC50 (A549 [5]): 71.3 µM
- IC50 (PC-3 [6]): 52.7 µM
- inhibition of growth at 100 µM (IMR-32 [7]): 92%
- IC50 (HEp-2 [8]): 74.9 µM
- inhibition of growth at 100 µM (OVCAR-5 (human) [9]): 71%
- IC50 (COLO 205 [10]): > 100 µM
- IC50 (OVCAR-5 (human) [11]): 66.5 µM
- inhibition of growth at 100 µM (PC-3 [12]): 62%

Compound: CC(=O)O[C@H]1C(=O)[C@@]2(C)[C@H]([C@H](OC(=O)c3ccccc3)[C@]3(O)C[C@H](OC(=O)[C@H](O)[C@@H](NC(=O)c4ccccc4)c4ccccc4)C(C)=C1C3(C)C)[C@]1(OC(C)=O)CO[C@@H]1C[C@@H]2O [PACLITAXEL]
- inhibition of growth at 10 µM (IMR-32 [13]): 45%
- IC50 (A549 [5]): 2.7 µM
- inhibition of growth at 10 µM (A549 [14]): 67%
- inhibition of growth at 10 µM (HEp-2 [15]): 55%
- IC50 (OVCAR-5 (human) [11]): 2.7 µM

Compound: COc1cccc2c1C(=O)c1c(O)c3c(c(O)c1C2=O)C[C@@](O)(C(=O)CO)C[C@@H]3O[C@H]1C[C@H](N)[C@H](O)[C@H](C)O1 [DOXORUBICIN]
- IC50 (IMR-32 [3]): 1.7 µM
- inhibition of growth at 1 µM (HEp-2 [16]): 57%
- inhibition of growth at 1 µM (A549 [17]): 93%
- inhibition of growth at 1 µM (IMR-32 [18]): 55%

Compound: O=c1c(C2N=C(c3ccccc3)SS2)coc2ccc(F)cc12 (centres undefined)
- inhibition of growth at 100 µM (HEp-2 [1]): 51%
- inhibition of growth at 100 µM (A549 [2]): 55%
- IC50 (IMR-32 [3]): 14.6 µM
- inhibition of growth at 100 µM (COLO 205 [4]): 37%
- IC50 (A549 [5]): 91.1 µM
- IC50 (PC-3 [6]): > 100 µM
- inhibition of growth at 100 µM (IMR-32 [7]): 75%
- IC50 (HEp-2 [8]): 98.6 µM
- inhibition of growth at 100 µM (OVCAR-5 (human) [9]): 27%
- IC50 (COLO 205 [10]): > 100 µM
- IC50 (OVCAR-5 (human) [11]): > 100 µM
- inhibition of growth at 100 µM (PC-3 [12]): 32%

Compound: O=c1c(C2N=C(c3ccccc3)SS2)coc2ccccc12 (centres undefined)
- inhibition of growth at 100 µM (HEp-2 [1]): 48%
- inhibition of growth at 100 µM (A549 [2]): 42%
- IC50 (IMR-32 [3]): 16.5 µM
- inhibition of growth at 100 µM (COLO 205 [4]): 18%
- IC50 (A549 [5]): > 100 µM
- IC50 (PC-3 [6]): > 100 µM
- inhibition of growth at 100 µM (IMR-32 [7]): 82%
- IC50 (HEp-2 [8]): > 100 µM
- inhibition of growth at 100 µM (OVCAR-5 (human) [9]): 11%
- IC50 (COLO 205 [10]): > 100 µM
- IC50 (OVCAR-5 (human) [11]): > 100 µM
- inhibition of growth at 100 µM (PC-3 [12]): 23%

Compound: CO[C@@]12[C@H](COC(N)=O)C3=C(C(=O)C(C)=C(N)C3=O)N1C[C@@H]1N[C@@H]12 [MITOMYCIN]
- IC50 (PC-3 [6]): 1.5 µM
- inhibition of growth at 10 µM (OVCAR-5 (human) [19]): 65%
- inhibition of growth at 10 µM (PC-3 [20]): 41%
- IC50 (HEp-2 [8]): 1.5 µM
- inhibition of growth at 10 µM (COLO 205 [21]): 44%
